Assay results pooled from the literature.
Each line is one published result; the experiments were not run side by side.
Host: human
Medium: plasma

| Structure (SMILES) | conditions | Cmax |
| --- | --- | --- |
| N=C(N)NCCC[C@@H](NC(=O)[C@@H](N)Cc1ccccc1)C(=O)N[C@@H](Cc1ccccc1)C(=O)N[C@@H](CCCCN)C(N)=O | subcutaneous, 15 mg, multiple doses, once daily, patients | 726 ng/mL |
| CN(C)CCc1c[nH]c2ccccc12 | intravenous, 9 mg, healthy volunteers, infusion | 20.8 ng/mL |
| C=C(C)[C@@H]1CC[C@]2(NCCN3CCS(=O)(=O)CC3)CC[C@]3(C)[C@H](CC[C@@H]4[C@@]5(C)CC=C(C6=CC[C@@](COc7ncccc7C#N)(C(=O)O)CC6)C(C)(C)[C@@H]5CC[C@]43C)[C@@H]12 | oral, 100 mg, fed | 390 ng/mL |
| Cc1ncc2n1-c1ccc(Cl)cc1C(c1ccccc1F)=NC2 | oral, 2 mg, single dose | 9.74 ng/mL |
| CC(=C/C=C/C(C)=C/C(=O)O)/C=C1\CCCc2ccccc21 | oral, 20 mg, single dose, fasted, healthy volunteers | ~70 ng/mL |
| C=CCNc1c(O)cc2c(O)c1C[C@@H](C)C[C@H](OC)[C@H](O)[C@@H](C)/C=C(\C)[C@H](OC(N)=O)[C@@H](OC)/C=C\C=C(/C)C(=O)N2 | intravenous, 400 mg/m², patients, infusion | 7800 ng/mL |
| c1cc([C@H]2CC[C@]3(CC2)OO[C@]2(O3)C3CC4CC(C3)CC2C4)ccc1OCCN1CCOCC1 | oral, 400 mg, patients | 732 ng/mL |
| CC[C@H](C)[C@H](NC(=O)[C@H](CC(C)C)NC(=O)[C@H](Cc1c[nH]c2ccccc12)NC(=O)[C@H](CCC(N)=O)NC(=O)[C@@H](NC(=O)[C@H](Cc1ccccc1)NC(=O)[C@H](C)NC(=O)[C@H](CCCCNC(=O)COCCOCCNC(=O)COCCOCCNC(=O)CC[C@H](NC(=O)CCCCCCCCCCCCCCCCCCC(=O)O)C(=O)O)NC(=O)[C@H](CCC(N)=O)NC(=O)[C@H](C)NC(=O)[C@@H](NC(=O)[C@H](CCCCN)NC(=O)[C@H](CC(=O)O)NC(=O)[C@H](CC(C)C)NC(=O)C(C)(C)NC(=O)[C@@H](NC(=O)[C@H](CO)NC(=O)[C@H](Cc1ccc(O)cc1)NC(=O)[C@H](CC(=O)O)NC(=O)[C@H](CO)NC(=O)[C@@H](NC(=O)[C@H](Cc1ccccc1)NC(=O)[C@@H](NC(=O)CNC(=O)[C@H](CCC(=O)O)NC(=O)C(C)(C)NC(=O)[C@@H](N)Cc1ccc(O)cc1)[C@@H](C)O)[C@@H](C)O)[C@@H](C)CC)[C@@H](C)CC)C(C)C)C(=O)N[C@@H](C)C(=O)NCC(=O)NCC(=O)N1CCC[C@H]1C(=O)N[C@@H](CO)C(=O)N[C@@H](CO)C(=O)NCC(=O)N[C@@H](C)C(=O)N1CCC[C@H]1C(=O)N1CCC[C@H]1C(=O)N1CCC[C@H]1C(=O)N[C@@H](CO)C(N)=O | subcutaneous, 0.5 mg, multiple doses, healthy volunteers | 77.8 ng/mL |
| COc1ccc(C[C@@H]2NC(=O)[C@H]([C@@H](C)O)NC(=O)[C@@H]3[C@@H]4CCN3C(=O)[C@@H]3Cc5cn(c6ccc(F)cc56)CCCCCCN(Cc5ccc(cc5)CCNC(=O)[C@]5(C)CCCN5C2=O)C(=O)CCC(=O)N[C@@H](C)C(=O)N[C@H](CNC(=O)CCCCC[N+](C)(C)C)C(=O)N[C@@H](Cc2cccc(c2)CNC(=O)CO4)C(=O)N3)cc1 | oral, 200 mg, single dose | 7.84 nM |
